Common to all, as to assay type: functional, cell-based
One assay has as its system MCF7. The assay is described as follows: Cytotoxicity against human MCF7 cells by MTT assay. Conditions: for pIC50: Homo sapiens, MCF7, read-out: IC50; for IC50: mcf7; call rule not given here. The procedure, abridged: (§1)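 MTT assay on four human tumour lines: A549 (alveolar adenocarcinoma epithelial), HeLa (cervical cancer), MDA-MB-231 and MCF7 (breast adenocarcinoma). Dose-response curves were plotted from absorbance data, and IC50 was calculated from them. Each value is the average of two independent experiments.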

A further assay has as its system MDA-MB-231. The assay is described as follows: Cytotoxicity against human MDA-MB-231 cells by MTT assay. As to conditions: for pIC50: Homo sapiens, MDA-MB-231, read-out: IC50; for IC50: mda-mb-231. The procedure, abridged: as §1
For the next assay, the system named is A549. The assay can be described thus: Cytotoxicity against human A549 cells by MTT assay. Conditions: for IC50: a549; for pIC50: Homo sapiens, A549, read-out: IC50. Background: Tetrazolium assays rely on reduction of a dye to a coloured formazan, in cell work by metabolically active cells.
The next assay relates to HeLa. The assay can be described thus: Cytotoxicity against human HeLa cells by MTT assay. Conditions: for pIC50: Homo sapiens, HeLa, read-out: IC50; for IC50: hela. The procedure, abridged: as §1

pIC50: −log10 of the molar value.

On to `CCOC(=O)C1C(c2ccc(F)cc2)c2c(c3ccccc3oc2=O)OC1(O)C(F)(F)F` (racemic), for which the negative logarithm of the IC50 (pIC50) (in general, −log10 of the IC50, conventionally taken in molar units) in the assay on MCF7 is 5.12; in the assay with MDA-MB-231, 4.95; with HeLa, 4.96. In the assay on A549, the IC50 result is recorded as “Not Active”.

As for `CCOC(=O)C1C(c2ccc(C#N)cc2)c2c(c3ccccc3oc2=O)OC1(O)C(F)(F)F` (racemic), the IC50 entry in the assay on MCF7, with MDA-MB-231, with A549 and with HeLa was “Not Active” in each case.

As for `CCOC(=O)C1C(c2ccc(OC)cc2)c2c(c3ccccc3oc2=O)OC1(O)C(F)(F)F` (racemic), the pIC50 in the assay on MCF7 was 4.14; with MDA-MB-231 it was 5.66; in the assay on A549, 4.08; in the assay on HeLa, 4.95.

With `CCOC(=O)C1C(c2ccc(O)cc2)c2c(c3ccccc3oc2=O)OC1(O)C(F)(F)F` (racemic), the IC50 entry in the assay on MCF7, with MDA-MB-231, in the assay with A549 and with HeLa was “Not Active” each time.

Consider `CCOC(=O)C1C(c2ccc(O)c(OC)c2)c2c(c3ccccc3oc2=O)OC1(O)C(F)(F)F` (racemic), for which the IC50 result with MCF7, in the assay with MDA-MB-231, in the assay with A549 and in the assay with HeLa was “Not Active” in each case.

As to `CCOC(=O)C1C(c2ccc(C(C)C)cc2)c2c(c3ccccc3oc2=O)OC1(O)C(F)(F)F` (racemic), the IC50 entry in the assay on MCF7, with MDA-MB-231, in the assay with A549 and with HeLa was “Not Active” each time.

As for `CCOC(=O)C1C(c2ccc(OC)c(OC)c2)c2c(c3ccccc3oc2=O)OC1(O)C(F)(F)F` (racemic), the negative-log IC50 (pIC50) with MCF7 is 4.27; with MDA-MB-231, 5.11; in the assay on A549, 4.46; in the assay on HeLa, 4.06.

In the case of `CCOC(=O)C1C(c2ccc([N+](=O)[O-])cc2)c2c(c3cc(F)ccc3oc2=O)OC1(O)C(F)(F)F` (racemic), the IC50 result in the assay on MCF7, in the assay with MDA-MB-231, in the assay with A549 and in the assay on HeLa was “Not Active” throughout.

With `CCOC(=O)C1C(c2ccc(F)cc2)c2c(c3cc(F)ccc3oc2=O)OC1(O)C(F)(F)F` (racemic), the IC50 result with MCF7, with MDA-MB-231, in the assay on A549 and with HeLa was “Not Active” in each case.

`CCOC(=O)C1C(c2ccc(C#N)cc2)c2c(c3cc(F)ccc3oc2=O)OC1(O)C(F)(F)F` (racemic): the IC50 result in the assay with MCF7, in the assay on MDA-MB-231, in the assay with A549 and in the assay on HeLa was “Not Active” in each case.

As for `CCOC(=O)C1C(c2ccc(O)cc2)c2c(c3cc(F)ccc3oc2=O)OC1(O)C(F)(F)F` (racemic), the pIC50 with MCF7 is 5.18; with MDA-MB-231, 5.18; in the assay on A549, 4.47; in the assay with HeLa, 4.94.

With `CCOC(=O)C1C(c2cccnc2)c2c(c3ccccc3oc2=O)OC1(O)C(F)(F)F` (racemic), the IC50 result with MCF7, in the assay on MDA-MB-231, in the assay with A549 and in the assay with HeLa was “Not Active” in each case.

For `CCOC(=O)C1C(c2ccc(C)cc2)c2oc(CO)cc(=O)c2OC1(O)C(F)(F)F` (racemic), the IC50 result in the assay on MCF7, in the assay with MDA-MB-231, in the assay with A549 and with HeLa was “Not Active” each time.

Turning to `CCOC(=O)C1C(c2ccc(OC)cc2)c2oc(CO)cc(=O)c2OC1(O)C(F)(F)F` (racemic), the IC50 result in the assay with MCF7, with MDA-MB-231, in the assay on A549 and with HeLa was “Not Active” in each case.

For the molecule `CCOC(=O)C1C(c2ccc(O)cc2)c2oc(CO)cc(=O)c2OC1(O)C(F)(F)F` (racemic), the IC50 entry in the assay with MCF7, in the assay on MDA-MB-231, in the assay on A549 and in the assay on HeLa was “Not Active” each time.

Regarding `COc1cccc2c1C(=O)c1c(O)c3c(c(O)c1C2=O)C[C@@](O)(C(=O)CO)C[C@@H]3O[C@H]1C[C@H](N)[C@H](O)[C@H](C)O1` [DOXORUBICIN], the pIC50 with MDA-MB-231 and in the assay on HeLa was over 6.00 each time.

Source of the values: ChEMBL document CHEMBL2202981, “Synthesis and cytotoxicity evaluation of highly functionalized pyranochromenes and pyranopyrans” (Bioorg Med Chem Lett, 2012).
